# Source: PubChem BioAssay (several laboratories)
# Hits are enriched below; roughly 1.1% of the tested compounds scored in any of these assays.
# FAS-TE inh – FAS thioesterase domain inhibitors, primary screen, biochemical, fluorescence intensity, uHTS. recombinant FAS-TE, OMFH fluorogenic substrate, fluorescence endpoint. inhibition, % at 15 µM. Fatty acid synthase (Homo sapiens), P49327. hit rate 0.67% among 360,000;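 active = compounds whose normalised, plate-corrected inhibition of enzyme fluorescence in the single-dose primary screen is 50% or more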;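 also: 0% = DMSO with enzyme and 100% = substrate without enzyme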
# ABCB6 inh MLPCN – ABCB6 transporter inhibitors, primary screen, K562-ABCB6 cells, flow cytometry, MLPCN library. K562-ABCB6 porphyrin accumulation, 1 h; hits give low values. fluorescence ratio to DMSO, % at 10 µM. hit rate 0.19% among 360,000;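 active = fluorescence ratio to DMSO below 75%, the collection mean minus 3 SD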;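 also: signal is porphyrin accumulated inside mitochondria; 100% equals median channel fluorescence of DMSO control wells; lower ratio means ABCB6 inhibition with less porphyrin fluorescence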
# Target sequence (Q9NP58 whole entry, looked up): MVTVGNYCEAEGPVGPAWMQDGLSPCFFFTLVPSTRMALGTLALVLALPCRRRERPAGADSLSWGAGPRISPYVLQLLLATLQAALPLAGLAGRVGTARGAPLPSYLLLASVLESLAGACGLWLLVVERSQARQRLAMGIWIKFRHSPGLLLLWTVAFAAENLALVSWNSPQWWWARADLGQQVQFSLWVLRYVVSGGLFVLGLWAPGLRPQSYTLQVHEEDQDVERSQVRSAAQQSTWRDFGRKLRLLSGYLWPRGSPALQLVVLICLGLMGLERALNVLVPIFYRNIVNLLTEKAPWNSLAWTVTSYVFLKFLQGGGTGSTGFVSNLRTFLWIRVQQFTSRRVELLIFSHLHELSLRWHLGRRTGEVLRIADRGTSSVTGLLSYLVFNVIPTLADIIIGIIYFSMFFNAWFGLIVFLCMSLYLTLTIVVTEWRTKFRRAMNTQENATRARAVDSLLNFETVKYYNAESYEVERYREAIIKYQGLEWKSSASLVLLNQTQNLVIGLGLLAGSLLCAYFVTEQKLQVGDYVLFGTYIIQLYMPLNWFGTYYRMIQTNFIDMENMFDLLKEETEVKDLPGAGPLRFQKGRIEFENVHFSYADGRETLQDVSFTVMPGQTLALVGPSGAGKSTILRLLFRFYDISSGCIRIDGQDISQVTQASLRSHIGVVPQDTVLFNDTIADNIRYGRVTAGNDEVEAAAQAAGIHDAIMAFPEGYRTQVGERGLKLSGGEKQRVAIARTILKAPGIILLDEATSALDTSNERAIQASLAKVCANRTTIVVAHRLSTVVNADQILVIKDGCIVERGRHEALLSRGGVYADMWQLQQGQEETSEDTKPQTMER
# hiPSC survival – enhancers of single-cell hiPSC survival, primary screen, ATPlite luminescence; hit rate 0.044% among 360,000; 100% = ROCK inhibitor wells, 0% = DMSO; survival enhancement, % at 20 µM; in the data active = survival enhancement above about 18%;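 also: cells exposed to compounds for 16 hours before the ATP read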
# SENP1 FRET inh – human SENP1 catalytic domain inhibitors, primary screen, biochemical, FRET, uHTS; AID 624204, 2012; recombinant SENP1 catalytic domain, CyPet-SUMO1-YPet FRET cleavage; inhibition, % at 10 µM; hit rate 0.21% among 360,000; Sentrin-specific protease 1 (Homo sapiens), Q9P0U3;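 active = inhibition at least 30% at 10 µM, raw YFP signal under a set limit, fluorescence ratio 0.5 to 1.5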;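 also: 0% = enzyme with DMSO and 100% = no enzyme wells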
#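 Test system: human SENP1 catalytic domain; medium: Tris pH 8 buffer plus EDTA, NaCl, BME, BSA, NP40, catalase; incubation: 50 min reaction at room temperature; technique: FRET, CFP and YFP emission; controls: no-enzyme low control and enzyme-plus-DMSO high control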
# FAS-TE conf – FAS thioesterase domain inhibitors, confirmation, biochemical, fluorescence intensity, single concentration; shares compounds with FAS-TE inh; recombinant FAS-TE, OMFH fluorogenic substrate; inhibition, % at 15 µM; hit rate 45% among 2,300; AID 624325, 2012;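 active = compounds inhibiting the enzyme by at least 50% at 15 µM in any one of the replicates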;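 also: 0% = enzyme with DMSO only and 100% = wells lacking enzyme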
# The depositor's hits bear a star; . = no result given.
SMILES,FAS-TE inh,ABCB6 inh MLPCN,hiPSC survival,SENP1 FRET inh,FAS-TE conf
O=[N+]([O-])c1c(Nc2ccccn2)cc(Cl)c2nonc12,62*,103,-1,-2,31
O=C(Nc1ccc(Br)cc1)/C(=C/c1cccc([N+](=O)[O-])c1)NC(=O)C1CCCCC1,39,101,1,2,.
CCOC1=C2CN(S(=O)(=O)c3ccc(C)cc3)[C@H](c3ccccc3)C[C@H]2n2c(=O)n(-c3ccccc3)c(=O)n2C1,70*,98,1,-1,14
O=C(NCCCc1ccccc1)c1ccccc1,-9,86,3,-1,.
Fc1cccc(CCN2CCNC[C@@H]2CC2CCCCC2)c1,-17,101,-3,-1,.
O=C(NC1CCCCC1)NC1C2CC3CC(C2)CC1C3 (stereo not drawn),0,94,0,0,.
CCOc1ccc(C2CC(=O)N(Nc3ccc([N+](=O)[O-])cc3[N+](=O)[O-])C2=O)cc1 (stereo not drawn),86*,94,0,4,69*
COC(=O)[C@@]12CCCCN1[C@H](c1ccc(-c3ccc(Cl)c(Cl)c3)c(OC)c1)[C@@H]1C(=O)N(C)C(=O)[C@@H]12,44,100,-2,0,.
Cc1ccc(S(=O)(=O)Nc2cccc(-c3ccc(N4CCCCCC4)nn3)c2)cc1,59*,105,0,-2,52*
Cc1ccc([N+](=O)[O-])cc1NC(=O)CNC1CCCCC1,23,98,0,2,.
Cc1noc(C)c1C(=O)N1CCC2(CC1)Oc1ccc(F)cc1C(=O)C21CC(c2ccc(Cl)cc2)=NO1 (stereo not drawn),94*,90,1,3,22
COc1ccc(CCN2CC(C(=O)NCCN3CCOC3=O)CCC2=O)cc1 (stereo not drawn),-3,97,0,2,.
CCOCCCn1c(=NC(=O)c2ccco2)c(C(=O)OCC)cc2c(=O)n3cccc(C)c3nc21,67*,99,2,-34,2
CCOc1ccccc1N1CCN(C(=O)c2cc(S(=O)(=O)N(C)C)ccc2N2CCCC2)CC1,8,99,0,0,.
Cc1ccc(S(=O)(=O)Nc2ccc3c(c2)c2c(n3S(=O)(=O)c3ccc(C)cc3)CCCC2=O)cc1,51*,96,1,3,20
C=CCN1CC(C(=O)N2CCC(Cc3ccc(Cl)cc3)(C(=O)OCC)CC2)CC1=O (stereo not drawn),-2,99,-1,2,.
CCOc1ccc(/C=C2\SC(=S)N(NS(=O)(=O)c3ccccc3)C2=O)cc1OC,5,98,0,-1,.
CC(C)Oc1ccc(C2CC(=O)N(Nc3ccc([N+](=O)[O-])cc3[N+](=O)[O-])C2=O)cc1 (stereo not drawn),90*,100,1,4,92*
CN(c1ccccc1)S(=O)(=O)c1cccc(C(=O)Nc2nccs2)c1,2,93,-2,-1,.
CNC(=O)c1ccccc1Sc1ccccc1C#N,-2,95,3,1,.
CCOC1=C2CN(S(=O)(=O)c3ccc(C)cc3)[C@H](c3ccccc3)C[C@@H]2N(S(=O)(=O)c2ccc(C)cc2)[C@H](c2ccccc2)C1,22,100,0,-1,.
COc1cc(/C=C/C(=O)OCC(=O)Nc2sc3c(c2C#N)CCC(C)C3)ccc1OCC#N (stereo not drawn),64*,100,-1,-28,17
CCSc1nc2ccccc2n1Cc1cccc([N+](=O)[O-])c1,59*,100,-1,-1,20
COc1ccccc1N1CC(C(=O)Nc2cc(C(F)(F)F)ccc2N2CCCC2)CC1=O (stereo not drawn),63*,100,0,-1,65*
CCOc1cc(/C=C2\SC(N)=NC2=O)ccc1O,-6,101,0,-20,.
C[C@H](CO)N1C[C@H](C)[C@@H](CN(C)Cc2ccc(Cl)c(Cl)c2)Oc2c(NS(=O)(=O)c3ccc(F)cc3)cccc2C1=O,54*,101,-2,2,58*
[N-]=[N+]=NCC/C=C\C1NS(=O)(=O)OCC1O (stereo not drawn),-5,97,0,1,.
